Common to all, as to assay type: functional
Assay [1] deals with Candida albicans. Nature of the assay: Antifungal activity against Candida albicans ATCC 10231 assessed as fungal growth inhibition by double dilution method. The essentials:
(§1)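 Broth microdilution after CLSI M27-A3/M38-A2 with minor changes. Single colony grown overnight in YPD at 35 °C, 200 rpm. Compound final range 0.06-31.3 µg/mL; incubated 48 h at 35 °C.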

In assay [2] the test system is Candida albicans. As to the kind of experiment: Antifungal activity against Candida albicans ATCC 64124 assessed as fungal growth inhibition by double dilution method. The essentials:
(§2)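 Broth microdilution after CLSI M27-A3/M38-A2 with minor modifications. A single colony was grown overnight in YPD at 35 °C with shaking at 200 rpm. Cells were mixed 1:1 with compound (final 0.06-31.3 µg/mL, from DMSO stocks) and incubated 48 h at 35 °C.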

The test system of assay [3] is Candida albicans. As to the kind of experiment: Antifungal activity against itraconazole/fluconazole susceptible Candida albicans ATCC MYA-2876 assessed as fungal growth inhibition by double dilution method. In a few lines:
as §2

Assay [4] concerns Candida albicans. Nature of the assay: Antifungal activity against itraconazole/fluconazole resistant Candida albicans ATCC 90819 assessed as fungal growth inhibition by double dilution method. In a few lines: as §2
The test system of assay [5] is Candida albicans. Nature of the assay: Antifungal activity against itraconazole/fluconazole susceptible Candida albicans ATCC MYA-2310 assessed as fungal growth inhibition by double dilution method. In a few lines: as §2
Assay [6] concerns Candida albicans. As to the kind of experiment: Antifungal activity against itraconazole/fluconazole resistant Candida albicans ATCC MYA-1237 assessed as fungal growth inhibition by double dilution method. The essentials:
as §2

Assay [7] deals with Candida albicans. As to the kind of experiment: Antifungal activity against itraconazole/fluconazole resistant Candida albicans ATCC MYA-1003 assessed as fungal growth inhibition by double dilution method. In a few lines:
as §2

The test system of assay [8] is Nakaseomyces glabratus. As to the kind of experiment: Antifungal activity against Candida glabrata ATCC 2001 assessed as fungal growth inhibition by double dilution method. In a few lines:
as §1

The subject of assay [9] is Pichia kudriavzevii. As to the kind of experiment: Antifungal activity against Pichia kudriavzevii ATCC 6258 assessed as fungal growth inhibition by double dilution method. In a few lines: as §1
Assay [10] has as its system Nakaseomyces glabratus. Nature of the assay: Antifungal activity against Candida glabrata ATCC 22019 assessed as fungal growth inhibition by double dilution method. In a few lines:
as §1

The subject of assay [11] is [Candida] auris. Nature of the assay: Antifungal activity against Candida auris AR Bank # 0384 assessed as fungal growth inhibition by double dilution method. The following applies: Candidozyma auris. The essentials: as §1
In assay [12] the test system is [Candida] auris. Nature of the assay: Antifungal activity against Candida auris AR Bank # 0390 assessed as fungal growth inhibition by double dilution method. The following applies: Candidozyma auris. The essentials:
as §1

For the next assay, the system named is Cryptococcus neoformans. Nature of the assay: Antifungal activity against Cryptococcus neoformans ATCC MYA-895 assessed as fungal growth inhibition by double dilution method. The essentials:
as §1

A further assay relates to Aspergillus terreus. As to the kind of experiment: Antifungal activity against Aspergillus terreus ATCC MYA-3633 assessed as fungal growth inhibition by double dilution method.
Assay [13] deals with Aspergillus fumigatus. Nature of the assay: Antifungal activity against Aspergillus fumigatus NRRL 163 assessed as fungal growth inhibition by double dilution method.
The next assay relates to Aspergillus flavus. Nature of the assay: Antifungal activity against Aspergillus flavus ATCC MYA-3631 assessed as fungal growth inhibition by double dilution method.
The test system of another assay is Aspergillus nidulans. Nature of the assay: Antifungal activity against Aspergillus nidulans ATCC 38163 assessed as fungal growth inhibition by double dilution method.
In assay [14] the test system is Aspergillus fumigatus. Nature of the assay: Antifungal activity against Aspergillus fumigatus NRRL 5109 assessed as fungal growth inhibition by double dilution method.
In assay [15] the test system is Aspergillus fumigatus. As to the kind of experiment: Antifungal activity against Aspergillus fumigatus NRRL 6113 assessed as fungal growth inhibition by double dilution method.
Assay [16] has as its system [Candida] auris. As to the kind of experiment: Antifungal activity against Candida auris AR Bank # 381 assessed as fungal growth inhibition by double dilution method. The settings on record: Candidozyma auris. In a few lines: as §1
For assay [17], the system named is [Candida] auris. Nature of the assay: Antifungal activity against Candida auris AR Bank # 382 assessed as fungal growth inhibition by double dilution method. The following applies: Candidozyma auris. The essentials:
as §1

Assay [18] deals with [Candida] auris. As to the kind of experiment: Antifungal activity against Candida auris AR Bank # 383 assessed as fungal growth inhibition by double dilution method. The settings on record: Candidozyma auris. In a few lines:
as §1

For assay [19], the system named is [Candida] auris. As to the kind of experiment: Antifungal activity against Candida auris AR Bank # 384 assessed as fungal growth inhibition by double dilution method. The settings on record: Candidozyma auris. In a few lines: as §1
For assay [20], the system named is [Candida] auris. As to the kind of experiment: Antifungal activity against Candida auris AR Bank # 385 assessed as fungal growth inhibition by double dilution method. The following applies: Candidozyma auris. In a few lines:
as §1

Assay [21] deals with [Candida] auris. Nature of the assay: Antifungal activity against Candida auris AR Bank # 386 assessed as fungal growth inhibition by double dilution method. The settings on record: Candidozyma auris. The essentials:
as §1

Assay [22] deals with [Candida] auris. Nature of the assay: Antifungal activity against Candida auris AR Bank # 387 assessed as fungal growth inhibition by double dilution method. The following applies: Candidozyma auris. In a few lines:
as §1

The subject of assay [23] is [Candida] auris. Nature of the assay: Antifungal activity against Candida auris AR Bank # 388 assessed as fungal growth inhibition by double dilution method. The settings on record: Candidozyma auris. In a few lines:
as §1

Assay [24] relates to [Candida] auris. As to the kind of experiment: Antifungal activity against Candida auris AR Bank # 389 assessed as fungal growth inhibition by double dilution method. The following applies: Candidozyma auris. The essentials:
as §1

Assay [25] has as its system [Candida] auris. As to the kind of experiment: Antifungal activity against Candida auris AR Bank # 390 assessed as fungal growth inhibition by double dilution method. The following applies: Candidozyma auris. In a few lines:
as §1

Assay [26] deals with Candida duobushaemulonii. Nature of the assay: Antifungal activity against Candida duobushaemulonii AR Bank # 391 assessed as fungal growth inhibition by double dilution method. The following applies: Candidozyma duobushaemuli. In a few lines:
as §1

Assay [27] relates to Candida duobushaemulonii. Nature of the assay: Antifungal activity against Candida duobushaemulonii AR Bank # 392 assessed as fungal growth inhibition by double dilution method. The following applies: Candidozyma duobushaemuli. In a few lines: as §1
For assay [28], the system named is [Candida] haemuloni. As to the kind of experiment: Antifungal activity against Candida haemulonii AR Bank # 393 assessed as fungal growth inhibition by double dilution method. The following applies: Candidozyma haemuli. The essentials: as §1
The test system of assay [29] is Candida duobushaemulonii. As to the kind of experiment: Antifungal activity against Candida duobushaemulonii AR Bank # 394 assessed as fungal growth inhibition by double dilution method. The settings on record: Candidozyma duobushaemuli. In a few lines: as §1
In assay [30] the test system is [Candida] haemuloni. Nature of the assay: Antifungal activity against Candida haemulonii AR Bank # 395 assessed as fungal growth inhibition by double dilution method. The settings on record: Candidozyma haemuli. The essentials:
as §1

The test system of a further assay is Kodamaea ohmeri. Nature of the assay: Antifungal activity against Kodamaea ohmeri AR Bank # 396 assessed as fungal growth inhibition by double dilution method. The essentials: as §1
Assay [31] has as its system Pichia kudriavzevii. As to the kind of experiment: Antifungal activity against Pichia kudriavzevii AR Bank # 397 assessed as fungal growth inhibition by double dilution method. In a few lines:
as §1

For another assay, the system named is Clavispora lusitaniae. As to the kind of experiment: Antifungal activity against Clavispora lusitaniae AR Bank # 398 assessed as fungal growth inhibition by double dilution method. The essentials:
as §1

Assay [32] relates to Saccharomyces cerevisiae. As to the kind of experiment: Antifungal activity against Saccharomyces cerevisiae AR Bank # 399 assessed as fungal growth inhibition by double dilution method. The essentials: as §1
Assay [33] deals with Saccharomyces cerevisiae. As to the kind of experiment: Antifungal activity against Saccharomyces cerevisiae AR Bank # 400 assessed as fungal growth inhibition by double dilution method. In a few lines:
as §1

We go through three compounds from ChEMBL document CHEMBL5329156, “Discovery and development of novel substituted monohydrazides as potent antifungal agents” (RSC Med Chem, 2023).

By MIC is commonly meant the lowest concentration that inhibits growth of the organism.

In brackets after ≈: the same amount, converted by molar mass. A value given as a limit tells only on which side of the number the result lay.

As to `COc1cccc(NNC(=O)c2ccc(F)cn2)c1`, the MIC stood at 0.24 µg/mL (≈ 0.919 µM) in the assay with Candida albicans [1]; 0.98 µg/mL (≈ 3.75 µM) with Candida albicans [2]; 0.49 µg/mL (≈ 1.88 µM) with Candida albicans [3]; 3.9 µg/mL (≈ 14.9 µM) with Candida albicans [4]; 1.95 µg/mL (≈ 7.46 µM) in the assay on Candida albicans [5]; 1.95 µg/mL (≈ 7.46 µM) in the assay with Candida albicans [6]. Moreover, the MIC is 0.98 µg/mL (≈ 3.75 µM) with Candida albicans [7]; 15.6 µg/mL (≈ 59.7 µM) with Nakaseomyces glabratus [8]; 0.24 µg/mL (≈ 0.919 µM) in the assay with Pichia kudriavzevii [9]; 3.9 µg/mL (≈ 14.9 µM) in the assay on Nakaseomyces glabratus [10]; 1.95 µg/mL (≈ 7.46 µM) in assay [Candida] auris [11]; 0.98 µg/mL (≈ 3.75 µM) in [Candida] auris [12]. Also, the MIC was 0.24 µg/mL (≈ 0.919 µM) with Cryptococcus neoformans; 3.9 µg/mL (≈ 14.9 µM) with Aspergillus terreus; above 31.3 µg/mL in the assay on Aspergillus fumigatus [13]; above 31.3 µg/mL in the assay on Aspergillus flavus; 1.95 µg/mL (≈ 7.46 µM) in the assay with Aspergillus nidulans; above 31.3 µg/mL with Aspergillus fumigatus [14]. In addition, the MIC in the assay on Aspergillus fumigatus [15] is above 31.3 µg/mL.
For `O=C(NNc1ccc(F)cc1)c1ncc(F)cc1F`, the MIC was determined as 0.98 µg/mL (≈ 3.67 µM) in the assay on Candida albicans [1]; 1.95 µg/mL (≈ 7.3 µM) in the assay with Candida albicans [2]; 1.95 µg/mL (≈ 7.3 µM) with Candida albicans [3]; 1.95 µg/mL (≈ 7.3 µM) in the assay with Candida albicans [4]; 3.9 µg/mL (≈ 14.6 µM) with Candida albicans [5]; 1.95 µg/mL (≈ 7.3 µM) in the assay with Candida albicans [6]. Moreover, the MIC amounted to 0.98 µg/mL (≈ 3.67 µM) with Candida albicans [7]; 15.6 µg/mL (≈ 58.4 µM) in the assay on Nakaseomyces glabratus [8]; 0.49 µg/mL (≈ 1.83 µM) with Pichia kudriavzevii [9]; 3.9 µg/mL (≈ 14.6 µM) in the assay on Nakaseomyces glabratus [10]; 1.95 µg/mL (≈ 7.3 µM) in assay [Candida] auris [11]; 0.98 µg/mL (≈ 3.67 µM) in assay [Candida] auris [12]. The MIC with Cryptococcus neoformans is 0.49 µg/mL (≈ 1.83 µM); in the assay on Aspergillus terreus, 3.9 µg/mL (≈ 14.6 µM); in the assay with Aspergillus fumigatus [13], above 31.3 µg/mL; in the assay on Aspergillus flavus, 7.8 µg/mL (≈ 29.2 µM); with Aspergillus nidulans, 0.49 µg/mL (≈ 1.83 µM); with Aspergillus fumigatus [14] it was above 31.3 µg/mL. For the same compound, the MIC in the assay with Aspergillus fumigatus [15] is above 31.3 µg/mL.
On to `O=C(NNc1ccc(Cl)cc1)c1cnccn1`, for which the MIC came out at 7.8 µg/mL (≈ 31.4 µM) in assay [Candida] auris [16]; 15.6 µg/mL (≈ 62.7 µM) in [Candida] auris [17]; 3.9 µg/mL (≈ 15.7 µM) in assay [Candida] auris [18]; 1.95 µg/mL (≈ 7.84 µM) in assay [Candida] auris [19]; 31.3 µg/mL (≈ 126 µM) in [Candida] auris [20]; 7.8 µg/mL (≈ 31.4 µM) in assay [Candida] auris [21]. In addition, the MIC in assay [Candida] auris [22] is 15.6 µg/mL (≈ 62.7 µM); in assay [Candida] auris [23], 7.8 µg/mL (≈ 31.4 µM); in assay [Candida] auris [24], 7.8 µg/mL (≈ 31.4 µM); in assay [Candida] auris [25] it was 3.9 µg/mL (≈ 15.7 µM); in the assay on Candida duobushaemulonii [26], 1.95 µg/mL (≈ 7.84 µM); in the assay on Candida duobushaemulonii [27], 1.95 µg/mL (≈ 7.84 µM). The MIC in assay [Candida] haemuloni [28] turned out to be 1.95 µg/mL (≈ 7.84 µM); with Candida duobushaemulonii [29] it was 1.95 µg/mL (≈ 7.84 µM); in assay [Candida] haemuloni [30] it was 3.9 µg/mL (≈ 15.7 µM); with Kodamaea ohmeri, 1.95 µg/mL (≈ 7.84 µM); in the assay with Pichia kudriavzevii [31], 3.9 µg/mL (≈ 15.7 µM); with Clavispora lusitaniae, 3.9 µg/mL (≈ 15.7 µM). Further, the MIC with Saccharomyces cerevisiae [32] and with Saccharomyces cerevisiae [33] was 3.9 µg/mL (≈ 15.7 µM) each time.
